# Key:
# [1] = biological target: Leucine-rich repeat serine/threonine-protein kinase 2 (Homo sapiens, UniProt Q5S007); test: Binding affinity to wild-type human partial length LRRK2 (H970 to E2527 residues) expressed in HEK293 cells at 1 uM by Kinomescan method relative to control; type: cell-based
# [2] = biological target: Cyclin-dependent kinase 2 homolog (Plasmodium falciparum (isolate 3D7)) (UniProt P61075); test: Binding affinity to wild-type Plasmodium falciparum full length PK5 (M1 to N288 residues) expressed in HEK293 cells at 1 uM by Kinomescan method relative to control; type: cell-based
# [3] = biological target: Death-associated protein kinase 3 (Homo sapiens) (UniProt O43293); test: Binding affinity to wild-type human partial length DAPK3 (M1 to A277 residues) expressed in Escherichia coli BL21 at 1 uM by Kinomescan method relative to control
# [4] = biological target: Ephrin type-B receptor 1 (Homo sapiens) (UniProt P54762); test: Binding affinity to wild-type human partial length EPHB1 (P589 to T911 residues) expressed in Escherichia coli BL21 at 1 uM by Kinomescan method relative to control
# [5] = biological target: Serine/threonine-protein kinase SBK1 (Homo sapiens) (UniProt Q52WX2); test: Binding affinity to wild-type human partial length SBK1 (P23 to P348 residues) expressed in HEK293 cells at 1 uM by Kinomescan method relative to control; type: cell-based
# [6] = biological target: Macrophage colony-stimulating factor 1 receptor (Homo sapiens) (UniProt P07333); test: Binding affinity to wild-type human partial length autoinhibited CSF1R (Y538 to S939 residues) expressed in HEK293 cells at 1 uM by Kinomescan method relative to control; type: cell-based; set-up: scale not given: the % may be the effect or the level left
# [7] = biological target: Serine/threonine-protein kinase WNK2 (Homo sapiens) (UniProt Q9Y3S1); test: Binding affinity to wild-type human partial length WNK2 (V47 to D482 residues) expressed in HEK293 cells at 1 uM by Kinomescan method relative to control; type: cell-based
# [8] = biological target: Serine/threonine-protein kinase PRP4 homolog (Homo sapiens) (UniProt Q13523); test: Binding affinity to wild-type human partial length PRP4 (D657 to I1007 residues) expressed in Escherichia coli BL21 at 1 uM by Kinomescan method relative to control
# [9] = biological target: Mitogen-activated protein kinase kinase kinase 6 (Homo sapiens) (UniProt O95382); test: Binding affinity to wild-type human partial length ASK2 (M278 to R972 residues) expressed in HEK293 cells at 1 uM by Kinomescan method relative to control; type: cell-based
# Method in brief: (§1)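 Kinome-wide competition binding panel run by an outside provider, with each compound tested at a single concentration. Activity is read against the kinase panel.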
# [10] = biological target: Death-associated protein kinase 2 (Homo sapiens) (UniProt Q9UIK4); test: Binding affinity to wild-type human full length DAPK2 (M1 to S370 residues) expressed in Escherichia coli BL21 at 1 uM by Kinomescan method relative to control
# Method in brief: (§2)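 Run as one kinome-wide competition binding panel with each compound at a single fixed concentration. Results were plotted as a kinome-wide selectivity map.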
# [11] = biological target: Muscle, skeletal receptor tyrosine-protein kinase (Homo sapiens) (UniProt O15146); test: Binding affinity to wild-type human partial length MUSK (M553 to V869 residues) expressed in Escherichia coli BL21 at 1 uM by Kinomescan method relative to control
# [12] = biological target: Serine/threonine-protein kinase STK11 (Homo sapiens) (UniProt Q15831); test: Binding affinity to wild-type human full length LKB1 (M1 to Q433 residues) expressed in Escherichia coli BL21 at 1 uM by Kinomescan method relative to control; method in brief: as §2
# [13] = biological target: 5'-AMP-activated protein kinase catalytic subunit alpha-2 (Homo sapiens) (UniProt P54646); test: Binding affinity to wild-type human partial length AMPK alpha2 (M1 to E306 residues) expressed in Escherichia coli BL21 at 1 uM by Kinomescan method relative to control; method in brief: as §1
# [14] = biological target: Proto-oncogene tyrosine-protein kinase Src (Homo sapiens) (UniProt P12931); test: Binding affinity to wild-type human partial length SRC (L240 to L536 residues) expressed in Escherichia coli BL21 at 1 uM by Kinomescan method relative to control
# [15] = biological target: Tyrosine-protein kinase JAK1 (Homo sapiens) (UniProt P23458); test: Binding affinity to wild-type human partial length JAK1 JH1 catalytic domain (V856 to K1154 residues) expressed in Escherichia coli BL21 at 1 uM by Kinomescan method relative to control
# [16] = biological target: Interleukin-1 receptor-associated kinase 3 (Homo sapiens) (UniProt Q9Y616); test: Binding affinity to wild-type human partial length IRAK3 (V147 to E596 residues) expressed in Escherichia coli BL21 at 1 uM by Kinomescan method relative to control
# [17] = test system: Phosphatidylinositol 4,5-bisphosphate 3-kinase catalytic subunit alpha isoform (Homo sapiens), P42336 [Q546K]; test: Binding affinity to human partial length PIK3CA Q546K mutant (R108 to N1068 residues) expressed in HEK293 cells at 1 uM by Kinomescan method relative to control; type: cell-based
# [18] = biological target: Tyrosine-protein kinase CSK (Homo sapiens) (UniProt P41240); test: Binding affinity to wild-type human full length CSK (M1 to L450 residues) expressed in Escherichia coli BL21 at 1 uM by Kinomescan method relative to control; method in brief: as §2
# [19] = biological target: Fibroblast growth factor receptor 3 (Homo sapiens) (UniProt P22607); test: Binding affinity to wild-type human partial length FGFR3 (R442 to S771 residues) expressed in Escherichia coli BL21 at 1 uM by Kinomescan method relative to control
# [20] = test system: Receptor-type tyrosine-protein kinase FLT3 (Homo sapiens), P36888 [D835H]; test: Binding affinity to human partial length FLT3 D835H mutant (V592 to Y969 residues) expressed in Escherichia coli BL21 at 1 uM by Kinomescan method relative to control
# [21] = biological target: Serine/threonine-protein kinase SIK3 (Homo sapiens) (UniProt Q9Y2K2); test: Binding affinity to wild-type human partial length QSK (A90 to L395 residues) expressed in HEK293 cells at 1 uM by Kinomescan method relative to control; type: cell-based
# [22] = biological target: Serine/threonine-protein kinase MARK1 (Homo sapiens) (UniProt Q9P0L2); test: Binding affinity to wild-type human partial length MARK1 (Q30 to T341 residues) expressed in Escherichia coli BL21 at 1 uM by Kinomescan method relative to control
# [23] = biological target: Serine/threonine-protein kinase PLK4 (Homo sapiens) (UniProt O00444); test: Binding affinity to wild-type human partial length PLK4 (M1 to S273 residues) expressed in HEK293 cells at 1 uM by Kinomescan method relative to control; type: cell-based
# [24] = biological target: Serine/threonine-protein kinase WNK3 (Homo sapiens) (UniProt Q9BYP7); test: Binding affinity to wild-type human partial length WNK3 (M1 to D434 residues) expressed in HEK293 cells at 1 uM by Kinomescan method relative to control; type: cell-based
# [25] = biological target: Mitogen-activated protein kinase 6 (Homo sapiens) (UniProt Q16659); test: Binding affinity to wild-type human partial length ERK3 (M1 to P413 residues) expressed in Escherichia coli BL21 at 1 uM by Kinomescan method relative to control
# Interleukin-1 receptor-associated kinase 3 (Homo sapiens), sequence (Q9Y616 whole entry, the tested form may be a part, canonical isoform): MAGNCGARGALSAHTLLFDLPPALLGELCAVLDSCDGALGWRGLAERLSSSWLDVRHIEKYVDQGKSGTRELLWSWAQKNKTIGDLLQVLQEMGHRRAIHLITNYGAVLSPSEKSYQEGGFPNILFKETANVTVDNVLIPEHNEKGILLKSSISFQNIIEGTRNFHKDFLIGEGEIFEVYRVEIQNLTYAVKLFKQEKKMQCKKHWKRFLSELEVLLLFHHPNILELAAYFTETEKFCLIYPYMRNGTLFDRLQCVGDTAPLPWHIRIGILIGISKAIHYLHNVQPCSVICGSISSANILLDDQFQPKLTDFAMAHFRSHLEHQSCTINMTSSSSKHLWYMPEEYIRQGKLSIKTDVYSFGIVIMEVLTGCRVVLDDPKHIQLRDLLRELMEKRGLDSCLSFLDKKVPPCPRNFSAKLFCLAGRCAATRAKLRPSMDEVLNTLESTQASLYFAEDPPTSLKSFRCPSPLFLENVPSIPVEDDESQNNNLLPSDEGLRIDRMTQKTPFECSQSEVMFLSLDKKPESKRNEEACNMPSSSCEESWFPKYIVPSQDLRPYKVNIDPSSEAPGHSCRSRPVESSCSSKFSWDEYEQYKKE
# Mitogen-activated protein kinase kinase kinase 6 (Homo sapiens), sequence (O95382 whole entry, the tested form may be a part): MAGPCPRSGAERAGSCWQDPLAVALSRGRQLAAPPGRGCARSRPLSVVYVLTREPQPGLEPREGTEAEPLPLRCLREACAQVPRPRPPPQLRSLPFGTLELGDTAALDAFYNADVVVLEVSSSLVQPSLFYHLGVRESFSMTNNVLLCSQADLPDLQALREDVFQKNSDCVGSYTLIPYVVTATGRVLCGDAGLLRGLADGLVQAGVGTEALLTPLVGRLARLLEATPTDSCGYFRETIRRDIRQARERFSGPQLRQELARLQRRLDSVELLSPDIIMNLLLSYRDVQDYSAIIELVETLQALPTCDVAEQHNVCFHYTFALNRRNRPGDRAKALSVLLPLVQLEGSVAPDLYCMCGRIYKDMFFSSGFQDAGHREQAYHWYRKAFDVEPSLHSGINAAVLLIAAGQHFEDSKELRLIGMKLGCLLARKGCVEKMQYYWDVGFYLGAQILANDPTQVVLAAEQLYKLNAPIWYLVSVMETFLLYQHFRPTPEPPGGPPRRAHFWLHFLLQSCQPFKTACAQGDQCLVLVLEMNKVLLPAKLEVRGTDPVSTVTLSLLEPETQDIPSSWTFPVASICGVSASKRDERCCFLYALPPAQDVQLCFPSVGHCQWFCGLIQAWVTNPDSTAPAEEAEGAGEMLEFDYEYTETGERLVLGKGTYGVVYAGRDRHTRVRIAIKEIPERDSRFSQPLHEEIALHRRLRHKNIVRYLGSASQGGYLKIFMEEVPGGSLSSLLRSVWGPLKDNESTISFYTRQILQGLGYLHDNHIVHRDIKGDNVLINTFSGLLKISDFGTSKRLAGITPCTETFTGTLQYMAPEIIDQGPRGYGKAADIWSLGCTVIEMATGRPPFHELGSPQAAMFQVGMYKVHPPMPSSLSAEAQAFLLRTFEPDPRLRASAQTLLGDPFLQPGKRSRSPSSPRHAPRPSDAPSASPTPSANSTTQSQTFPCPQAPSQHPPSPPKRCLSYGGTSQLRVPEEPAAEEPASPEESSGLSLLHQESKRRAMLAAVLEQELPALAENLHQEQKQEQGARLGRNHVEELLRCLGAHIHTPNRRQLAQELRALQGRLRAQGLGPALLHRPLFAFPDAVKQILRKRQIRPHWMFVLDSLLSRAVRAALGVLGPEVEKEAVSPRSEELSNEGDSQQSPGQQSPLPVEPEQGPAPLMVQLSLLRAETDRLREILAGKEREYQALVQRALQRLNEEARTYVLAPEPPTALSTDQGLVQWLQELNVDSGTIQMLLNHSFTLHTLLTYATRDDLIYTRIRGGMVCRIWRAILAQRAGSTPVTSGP
# Serine/threonine-protein kinase PRP4 homolog (Homo sapiens), sequence (Q13523 whole entry, the tested form may be a part): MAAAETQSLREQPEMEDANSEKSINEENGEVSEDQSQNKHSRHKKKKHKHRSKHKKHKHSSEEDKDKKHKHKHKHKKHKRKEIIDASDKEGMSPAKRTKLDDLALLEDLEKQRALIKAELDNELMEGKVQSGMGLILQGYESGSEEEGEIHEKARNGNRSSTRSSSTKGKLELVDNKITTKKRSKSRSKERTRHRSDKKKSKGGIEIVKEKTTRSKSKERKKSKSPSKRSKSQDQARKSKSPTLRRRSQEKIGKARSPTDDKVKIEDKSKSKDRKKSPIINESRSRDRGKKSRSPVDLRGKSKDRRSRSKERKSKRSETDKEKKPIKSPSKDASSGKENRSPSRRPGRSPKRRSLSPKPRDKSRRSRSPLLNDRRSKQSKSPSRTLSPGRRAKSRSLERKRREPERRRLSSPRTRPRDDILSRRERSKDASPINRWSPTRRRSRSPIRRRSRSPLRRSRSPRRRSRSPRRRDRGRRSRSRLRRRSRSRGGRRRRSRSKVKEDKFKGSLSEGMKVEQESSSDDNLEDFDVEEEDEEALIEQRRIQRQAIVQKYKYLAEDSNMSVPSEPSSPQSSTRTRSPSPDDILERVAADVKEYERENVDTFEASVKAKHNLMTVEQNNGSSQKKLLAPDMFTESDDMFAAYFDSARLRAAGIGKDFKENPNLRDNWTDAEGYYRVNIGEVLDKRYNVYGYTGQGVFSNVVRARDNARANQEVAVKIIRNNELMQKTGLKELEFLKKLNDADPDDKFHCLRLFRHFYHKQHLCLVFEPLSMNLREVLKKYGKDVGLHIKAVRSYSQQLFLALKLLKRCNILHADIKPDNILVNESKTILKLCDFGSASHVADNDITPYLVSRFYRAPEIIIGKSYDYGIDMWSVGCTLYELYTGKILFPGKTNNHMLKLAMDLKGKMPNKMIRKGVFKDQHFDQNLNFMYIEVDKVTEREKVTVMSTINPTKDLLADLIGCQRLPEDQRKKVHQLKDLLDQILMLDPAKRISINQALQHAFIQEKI
# Serine/threonine-protein kinase SIK3 (Homo sapiens), sequence (Q9Y2K2 whole entry, looked up, the tested form may be a part): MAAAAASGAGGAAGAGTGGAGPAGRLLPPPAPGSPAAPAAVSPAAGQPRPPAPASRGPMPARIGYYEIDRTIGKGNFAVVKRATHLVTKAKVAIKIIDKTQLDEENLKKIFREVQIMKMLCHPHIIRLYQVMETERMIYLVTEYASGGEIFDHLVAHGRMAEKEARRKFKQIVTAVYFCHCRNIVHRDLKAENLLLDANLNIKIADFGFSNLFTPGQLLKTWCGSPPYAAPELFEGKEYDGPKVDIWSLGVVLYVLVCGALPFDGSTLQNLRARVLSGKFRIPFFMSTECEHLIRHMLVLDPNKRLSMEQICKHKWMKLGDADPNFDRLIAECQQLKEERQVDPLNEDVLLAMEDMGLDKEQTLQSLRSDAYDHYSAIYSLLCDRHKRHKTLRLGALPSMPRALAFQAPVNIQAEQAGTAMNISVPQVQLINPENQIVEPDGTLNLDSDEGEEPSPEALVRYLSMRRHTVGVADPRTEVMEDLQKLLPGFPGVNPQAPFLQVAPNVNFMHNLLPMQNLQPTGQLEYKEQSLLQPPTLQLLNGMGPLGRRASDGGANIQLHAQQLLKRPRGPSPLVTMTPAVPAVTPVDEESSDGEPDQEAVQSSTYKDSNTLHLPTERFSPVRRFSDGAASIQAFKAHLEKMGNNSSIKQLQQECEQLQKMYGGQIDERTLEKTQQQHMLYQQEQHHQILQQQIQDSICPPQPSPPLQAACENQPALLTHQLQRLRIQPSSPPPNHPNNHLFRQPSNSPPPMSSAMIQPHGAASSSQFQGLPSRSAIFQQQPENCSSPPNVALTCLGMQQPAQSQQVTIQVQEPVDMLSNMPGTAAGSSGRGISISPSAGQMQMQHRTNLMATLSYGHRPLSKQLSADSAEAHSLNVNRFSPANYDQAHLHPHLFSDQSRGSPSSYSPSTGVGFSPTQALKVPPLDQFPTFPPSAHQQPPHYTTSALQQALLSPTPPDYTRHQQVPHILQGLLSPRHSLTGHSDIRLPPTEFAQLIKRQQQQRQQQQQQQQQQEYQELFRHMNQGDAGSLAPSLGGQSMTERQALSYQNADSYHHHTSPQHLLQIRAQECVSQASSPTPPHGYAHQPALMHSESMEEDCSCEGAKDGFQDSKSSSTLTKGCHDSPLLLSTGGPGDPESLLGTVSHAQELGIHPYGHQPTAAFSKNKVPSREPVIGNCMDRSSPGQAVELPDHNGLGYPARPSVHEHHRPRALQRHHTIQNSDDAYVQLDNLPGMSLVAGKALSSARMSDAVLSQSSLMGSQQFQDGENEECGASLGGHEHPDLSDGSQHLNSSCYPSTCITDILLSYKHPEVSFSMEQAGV
# Fibroblast growth factor receptor 3 (Homo sapiens), sequence (P22607 23-806 limits assumed): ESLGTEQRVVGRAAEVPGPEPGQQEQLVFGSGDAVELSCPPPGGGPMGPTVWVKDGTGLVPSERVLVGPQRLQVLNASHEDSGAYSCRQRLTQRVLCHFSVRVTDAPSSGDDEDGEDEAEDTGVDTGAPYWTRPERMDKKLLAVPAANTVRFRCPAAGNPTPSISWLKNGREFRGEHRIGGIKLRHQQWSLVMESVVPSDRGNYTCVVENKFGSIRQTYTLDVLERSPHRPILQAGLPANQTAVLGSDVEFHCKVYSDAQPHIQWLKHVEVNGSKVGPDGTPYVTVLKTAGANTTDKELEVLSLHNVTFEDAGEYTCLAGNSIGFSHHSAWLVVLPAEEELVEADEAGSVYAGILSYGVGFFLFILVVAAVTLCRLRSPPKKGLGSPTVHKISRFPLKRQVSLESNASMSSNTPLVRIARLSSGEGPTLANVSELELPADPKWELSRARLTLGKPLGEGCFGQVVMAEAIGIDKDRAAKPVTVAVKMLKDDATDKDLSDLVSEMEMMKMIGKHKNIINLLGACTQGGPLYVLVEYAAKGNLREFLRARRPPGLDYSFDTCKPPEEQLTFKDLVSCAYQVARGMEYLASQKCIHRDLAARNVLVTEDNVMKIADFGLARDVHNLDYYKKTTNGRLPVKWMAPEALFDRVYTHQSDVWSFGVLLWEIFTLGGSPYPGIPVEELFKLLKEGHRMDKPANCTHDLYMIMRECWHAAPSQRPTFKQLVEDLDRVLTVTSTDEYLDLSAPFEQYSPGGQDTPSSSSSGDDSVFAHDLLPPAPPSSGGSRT
SMILES,Activity [1] [%],Activity [2] [%],Activity [3] [%],Activity [4] [%],Activity [5] [%],Activity [6] [%],Activity [7] [%],Activity [8] [%],Activity [9] [%],Activity [10] [%],Activity [11] [%],Activity [12] [%],Activity [13] [%],Activity [14] [%],Activity [15] [%],Activity [16] [%],Activity [17] [%],Activity [18] [%],Activity [19] [%],Activity [20] [%],also measured
CCC(=O)Nc1ccc(C(=O)Nc2ccc(Nc3ncc4c(n3)N(C)c3ccc(C)cc3C(=O)N4C)cc2)cc1,72,94,82,80,93,65,94,100,89,91,95,94,100,87,86,89,78,93,89,87,Activity [21]: 100%; Activity [22]: 85%; Activity [23]: 8.2%; Activity [24]: 100%; Activity [25]: 81%
C=CC(=O)Nc1ccc(C(=O)Nc2ccc(Nc3ncc4c(n3)N(C)c3ccc(C)cc3C(=O)N4C)cc2)cc1,85,96,100,92,100,100,86,99,83,100,96,93,88,96,96,98,77,84,73,92,Activity [21]: 88%; Activity [22]: 84%; Activity [23]: 71%; Activity [24]: 100%; Activity [25]: 97%

# Source: ChEMBL document CHEMBL4184148 (Bioorg Med Chem Lett, 2017)
